Source: ChEMBL document CHEMBL3259693, “Multitarget drug discovery for tuberculosis and other infectious diseases” (J Med Chem, 2014)
≈ marks a conversion by molar mass, not a printed value. Calls of active or inactive are those of the source. The calls are words filed in the database; no cut-off is given here.

Key:
[1] = tested on: Plasmodium falciparum; assay: Antimicrobial activity against Plasmodium falciparum 3D7 by intraerythrocytic assay; type: functional, organism-based
[2] = tested on: Mycolicibacterium smegmatis; assay: Disruption of membrane potential in Mycobacterium smegmatis by DisC3(5) probe-based fluorescence spectrophotometry; type: functional, organism-based
[3] = Inhibition of Escherichia coli N-terminal strep-tagged MenA expressed in Escherichia coli C43 (DE3) assessed as demethylmenaquinone-3 formation after 30 mins by HPLC analysis
[4] = tested on: Mycolicibacterium smegmatis; assay: Inhibition of respiration in Mycobacterium smegmatis after 5 mins by methylene blue reduction assay in presence of NADH; type: functional, organism-based
[5] = tested on: MCF7; assay: Cytotoxicity against human MCF7 cells assessed as growth inhibition by MTT assay; type: cell-based
[6] = tested on: Mycolicibacterium smegmatis; assay: microbe, parasite or virus in culture; type: functional; conditions: ATCC 700084
[7] = tested on: Escherichia coli; assay: Induction of collapse in deltapH in Escherichia coli inverted membrane vesicles by 31P NMR spectroscopy; type: functional, organism-based
[8] = tested on: Mycobacterium tuberculosis; assay: Antimicrobial activity against Mycobacterium tuberculosis after 7 to 21 days by microdilution method; type: functional
[9] = tested on: Mycolicibacterium smegmatis; assay: Antimicrobial activity against Mycobacterium smegmatis after 10 hrs; type: functional
[10] = tested on: Mycobacterium tuberculosis; assay: microbe, parasite or virus in culture; type: functional; conditions: ATCC 27294
[11] = tested on: Mycolicibacterium smegmatis; assay: Induction of collapse in deltapH in Mycobacterium smegmatis inverted membrane vesicles at 30 to 150 uM by 31P NMR spectroscopy; type: functional
[12] = tested on: Bacillus subtilis; assay: Antimicrobial activity against Bacillus subtilis subsp. subtilis ATCC 6051 after 12 to 16 hrs by microbroth dilution method; type: functional, organism-based
[13] = tested on: Saccharomyces cerevisiae; assay: Antimicrobial activity against Saccharomyces cerevisiae ATCC 208352 after 48 hrs by microbroth dilution method; type: functional, organism-based; conditions: ATCC 208352, 48 h
[14] = Inhibition of Mycobacterium smegmatis MenA; parameters: species or system Mycolicibacterium smegmatis
[15] = tested on: Candida albicans; assay: Antimicrobial activity against Candida albicans CAI-4; type: functional, organism-based
[16] = Inhibition of Mycobacterium smegmatis MenG using radiolabeled S-adenosylmethionine as substrate after 1 hr by liquid scintillation counting analysis; parameters: species or system Mycolicibacterium smegmatis
[17] = tested on: Escherichia coli; assay: Ratio of IC50 for Escherichia coli ATCC 29425 in presence of 10% fetal bovine serum to IC50 for Escherichia coli ATCC 29425; type: functional
Procedure, shortened: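 E. coli broth microdilution in LB. Culture was grown to OD600 ~0.4, diluted 500-fold, and exposed to compound from 0.3 mM, 2× serially diluted to 292 nM. Plates ran 3 h at 37 °C with or without 10% FBS. Viability was read by MTT at 570 nm, and IC50 was obtained by non-linear regression.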

[18] = tested on: Staphylococcus aureus; assay: Antimicrobial activity against methicillin-resistant Staphylococcus aureus USA300; type: functional
[19] = tested on: Escherichia coli; assay: microbe, parasite or virus in culture; type: functional, organism-based; conditions: ATCC 29425, 3 h
[20] = Therapeutic index, ratio of IC50 for human MCF7 cells to MIC for Mycobacterium tuberculosis ATCC 27294; type: cell-based; conditions: MCF7 cells versus Mycobacterium tuberculosis ATCC 27294, read-out: TI
[21] = target: T1, Squalene synthase (Homo sapiens, UniProt P37268); assay: Inhibition of human SQS
T1 sequence (P37268 whole entry): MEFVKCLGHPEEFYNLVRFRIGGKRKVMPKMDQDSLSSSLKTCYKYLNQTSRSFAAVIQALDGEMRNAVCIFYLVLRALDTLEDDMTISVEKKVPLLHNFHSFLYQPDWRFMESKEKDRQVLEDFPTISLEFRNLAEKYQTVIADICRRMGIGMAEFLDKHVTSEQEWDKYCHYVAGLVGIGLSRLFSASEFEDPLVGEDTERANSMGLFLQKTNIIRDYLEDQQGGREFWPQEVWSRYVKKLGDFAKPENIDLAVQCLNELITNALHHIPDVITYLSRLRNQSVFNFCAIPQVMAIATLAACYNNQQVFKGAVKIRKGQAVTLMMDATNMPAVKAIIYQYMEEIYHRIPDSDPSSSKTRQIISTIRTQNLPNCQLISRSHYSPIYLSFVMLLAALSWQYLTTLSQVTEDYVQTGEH

[22] = target: T2, 4,4'-diapophytoene synthase (Staphylococcus aureus, UniProt A9JQL9); assay: Inhibition of Staphylococcus aureus CrtM
T2 sequence (A9JQL9 whole entry): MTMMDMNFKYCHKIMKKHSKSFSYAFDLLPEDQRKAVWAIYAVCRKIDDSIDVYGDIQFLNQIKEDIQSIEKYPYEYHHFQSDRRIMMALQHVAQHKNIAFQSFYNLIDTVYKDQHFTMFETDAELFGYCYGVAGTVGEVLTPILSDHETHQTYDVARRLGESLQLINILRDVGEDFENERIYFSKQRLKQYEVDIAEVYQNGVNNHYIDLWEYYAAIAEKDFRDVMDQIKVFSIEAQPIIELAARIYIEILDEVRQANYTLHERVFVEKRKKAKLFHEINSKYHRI

[23] = tested on: Mycolicibacterium smegmatis; conditions: at 40 to 120 µM
[24] = Therapeutic index, ratio of IC50 for human MCF7 cells to IC50 for Plasmodium falciparum 3D7; type: cell-based; conditions: MCF7 cells versus Plasmodium falciparum 3D7, read-out: Ratio IC50

| SMILES | IC50 [1] [µM] | IC50 [2] [µM] | IC50 [3] [µM] | IC50 [4] [µM] | IC50 [5] [µM] | MIC [6] [µM] | IC50 [7] [µM] | MIC [10] [µM] | IC50 [12] [µM] | IC50 [13] [µM] | IC50 [15] [µM] | MIC [18] [µM] | IC50 [19] [µM] | further results |
| --- | --- | --- | --- | --- | --- | --- | --- | --- | --- | --- | --- | --- | --- | --- |
| CC(C)=CCC/C(C)=C/COCCOC1C2CC3CC(C2)CC1C3 (stereo unspecified) | 24 | 150 | 4.2 | 600 | 220 | 150 (≈ 49.9 µg/mL) | 15 |  |  |  |  |  |  |  |
| CC[C@@H](CO)NCCN[C@@H](CC)CO [ETHAMBUTOL] |  |  |  |  |  |  |  |  |  |  |  |  |  | MIC [8]: 9.8 µM (≈ 2 µg/mL); MIC [9]: 4.9 µM (≈ 1 µg/mL) |
| CC(C)=CCC/C(C)=C/CNCCO[C@@H]1C[C@@H]2CC[C@@]1(C)C2(C)C |  | 44 | 3.2 | 0.3 | 3.9 | 4.8 (≈ 1.6 µg/mL) | 0.8 | 0.15 (≈ 0.05 µg/mL) | 5.4 | 2.7 | 19 | 24 (≈ 8.01 µg/mL) | 36 | EC50 [2]: 15 µg/mL (≈ 45 µM); Activity [11]: Active; IC50 [14]: 8 µM; IC50 [16]: 5.7 µM; Ratio IC50 [17]: 1.6 |
| CC(C)=CCC/C(C)=C/CNCCOC(C)(C)C | 13 | 150 | 4.6 | 9500 | 178 | 198 (≈ 50.2 µg/mL) | 4.7 | 24 (≈ 6.08 µg/mL) |  | 174 |  |  |  |  |
| CO[C@@H]1C[C@@H](C[C@H]2CC[C@H](C)[C@H]([C@@H](C)C(=O)O)O2)O[C@]2(O[C@](C)([C@H]3CC[C@@](C)([C@@H]4O[C@@H]([C@H]5O[C@@](O)(CO)[C@H](C)C[C@@H]5C)C[C@@H]4C)O3)C[C@H]2C)[C@@H]1C |  |  |  |  |  |  |  |  |  |  |  |  |  | Activity [11]: Active |
| CC(C)=CCC/C(C)=C/CNC(=O)COC1C2CC3CC(C2)CC1C3 (stereo unspecified) | 18 | 150 | 5.8 | 330 | 35 | 18 (≈ 6.22 µg/mL) | 12 | 2.2 (≈ 0.76 µg/mL) |  |  |  |  |  |  |
| CC(C)[C@@H]1NC(=O)[C@H](C)OC(=O)[C@@H](C(C)C)NC(=O)[C@@H](C(C)C)OC(=O)[C@H](C(C)C)NC(=O)[C@H](C)OC(=O)[C@@H](C(C)C)NC(=O)[C@@H](C(C)C)OC(=O)[C@H](C(C)C)NC(=O)[C@H](C)OC(=O)[C@@H](C(C)C)NC(=O)[C@@H](C(C)C)OC1=O |  |  |  |  |  |  |  |  |  |  |  |  |  | Activity [11]: inactive |
| CC(C)=CCC/C(C)=C/COCC(=O)NC1C2CC3CC(C2)CC1C3 (stereo unspecified) | 11 | 150 | 16 | 280 | 27 | 72 (≈ 24.9 µg/mL) | 7.4 | 34 (≈ 11.7 µg/mL) | 49 |  |  |  |  |  |
| N#CC(C#N)=NNc1cccc(Cl)c1 |  |  |  |  |  |  |  |  |  |  |  |  |  | Activity [11]: Active |
| CC(C)=CCC/C(C)=C/CNCCOC1C2CC3CC(C2)CC1C3 (stereo unspecified) | 2.4 | 31 | 0.4 | 0.5 | 30 | 4.8 (≈ 1.59 µg/mL) | 0.8 | 0.06 (≈ 0.0199 µg/mL) | 48 | 5.4 | 36 | 24 (≈ 7.96 µg/mL) | 8.5 | selectivity ratio [20]: 900; IC50 [14]: 4 µM; IC50 [21]: 100 µM; IC50 [16]: 15 µM; IC50 [22]: 100 µM; Ratio IC50 [17]: 1.6; inhibition [23]: Active; selectivity ratio [24]: 40 |
| CC(C)=CCC/C(C)=C/C[N+](C)(C)CCOC1C2CC3CC(C2)CC1C3 (stereo unspecified) | 0.16 | 51 | 1 | 0.5 | 6.5 | 24 | 18 | 1.6 | 8.6 | 31 | 37 | 16 | 76 |  |
| CC(C)=CCC/C(C)=C/CNCCCOC1C2CC3CC(C2)CC1C3 (stereo unspecified) | 2.4 | 50 | 1.9 | 4.8 | 9.8 | 18 (≈ 6.22 µg/mL) | 1.1 | 4.6 (≈ 1.59 µg/mL) | 8.7 | 7.8 | 19 | 23 (≈ 7.95 µg/mL) | 6.7 |  |
| CC(C)=CCC/C(C)=C/COCCNC1C2CC3CC(C2)CC1C3 (stereo unspecified) | 2.8 | 78 | 1.8 | 36 | 338 | 19 (≈ 6.3 µg/mL) | 1 | 0.57 (≈ 0.189 µg/mL) |  |  |  |  | 13 | IC50 [21]: 100 µM; IC50 [22]: 100 µM |
| CC(C)=CCC/C(C)=C/CNCCOc1cccc2ccccc12 |  | 130 | 3.3 | 140 | 22 | 37 (≈ 12 µg/mL) | 7.1 | 19 (≈ 6.15 µg/mL) | 7.4 | 11 | 37 | 25 (≈ 8.09 µg/mL) | 46 |  |
| CC(C)=CCC/C(C)=C/CNCCOc1ccccc1 | 51 |  | 4.6 | 2500 | 23 | 44 (≈ 12 µg/mL) |  | 23 (≈ 6.29 µg/mL) | 62 | 11 | 74 | 117 (≈ 32 µg/mL) | 220 |  |
